Test system: MS2 coat protein
Test: apparent Kd, MS2 coat protein; higher = weaker binding; RNA-MaP array; FMN 200 µM where present
Method in brief: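 Stalled E. coli RNA polymerase produced the designs on Illumina sequencing-chip clusters. SNAP-549-labelled MS2 coat protein was added from 0.7 or 1.5 nM, doubling to 3 µM, without and then with constant ligand, in 100 mM Tris-HCl pH 7.5, 80 mM KCl, 4 mM MgCl2, BSA, DTT, yeast tRNA and Tween-20. The apparent Kd is the median of filtered per-cluster fits of green signal normalised to red-channel RNA signal and control-cluster median Fmax.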

[1] = ligand present: flavin mononucleotide, designed as: ON switch for flavin mononucleotide
[2] = designed as: OFF switch for flavin mononucleotide, no ligand
[3] = ligand present: flavin mononucleotide, designed as: OFF switch for flavin mononucleotide
[4] = designed as: ON switch for flavin mononucleotide, no ligand

| Sequence | apparent Kd [1] [nM] | apparent Kd [2] [nM] | apparent Kd [3] [nM] | apparent Kd [4] [nM] |
| --- | --- | --- | --- | --- |
| CUAUAGAUAUGAGGAUAUGUAUAUCCAACAUGAGGAUCACCCAUGUUGAUGAUCACGUAUGUAAAGCAGAAGGCAUAUCUAUAG | 6.41 | – | – | – |
| CUAUAUUAGUAGAAGGACGGAGAGUAUGUAGUCGUAGGAUAUACAUAAGACAUGAGGAUCACCCAUGUGUGUAUGUUGGGUAUG | – | 9.66 | 8.03 | – |
| CUAUCGUUGCAGAAGGUUAAAUAAUUUCUCAUCAUGUUUACAUGAGGAUCACCCAUGUAUUUGUUGAAGGAUAUGCAAGUGUUG | – | 8.67 | 7.92 | – |
| CUAUGAAGAAUAGGAUAUUCGAUCAAGAGGAUAGAAGAAGGGUUACAUGAGGAUCACCCAUGUAUGCACAUGAGGAUCCCUUAG | – | 98.4 | 107 | – |
| CUAUUCCGAGGAUAUACAUGAGGAUCACCCAUGUCGGGCCUCCGCGUUUAGCGCCUCAGUAGAAGGCGGGUUUC | – | 19.1 | 25.4 | – |
| CUAUUCCGAGGAUAUACAUGAGGAUCACCCAUGUCGGGCCUCUGCGUUUAGCGCGAAAGUAGAAGGUGGGUUUC | – | 34.5 | 33.6 | – |
| CUCAAACAUGAGGAUCACCCAUGUGUUGUCAUGGGAGGAUAUCUAAGUUCGUUGUAGUCGGGAGAAGGCCUAUGUC | 47.2 | – | – | 134 |
| CUCAUGUCAGGAUAUAGCCACAUGAGGAUCACCCAUGUGGACUAGAAGGGACAUGAGGAUCACCCAUGUAUGAA | – | 11.4 | 10.2 | – |
| CUCAUGUGAGGAUAUGCUGCUCGUCACGAAAGUGAUGAGUAGCAGAAGGUACAUGAGGAUCACCCAUGUAAAUA | – | 98.9 | 18.8 | – |
| CUCAUGUUAGGAUAUGCGCCCAGCCUAGUGGCCGGGCUCUAGCAGAAGGAACAUGAGGAUCACCCAUGUUUGCA | – | 62.5 | 18.6 | – |
| CUCCGGCGUGUAGGAUAUGGAUCCGAUUAGGAUCCAGAAGGACAUGAGGAUCACCCAUGUACAUGUAAACAGUCAUCACCGGAC | – | 8.66 | 67.6 | – |
| CUCGGACAUGAGGAUCACCCAUGUGAGGAUAUGAUGCGAUCGUCGAAAGACGAUAGCAUCAGAAGGCACAAAUG | – | 75.6 | 301 | – |
| CUCGUGUAAGGAUAUGCGAGCCGCGGAAAUACACCGCGGAGGUAGAAGGUACAUGAGGAUCACCCAUGUAAAAC | – | 25.5 | 103 | – |
| CUCGUGUGAGGAUAUCUAUUCCACGGACGGGAGUCUUGAUGAGAGAAGGCACAUGAGGAUCACCCAUGUAAUAA | – | 140 | 86.7 | – |
| CUCGUGUUAGGAUAUGGAUAGCCGUUUGACGAGCGAGGGCACUAGAAGGAACAUGAGGAUCACCCAUGUAAAAA | – | 21.3 | 21.1 | – |
| CUCUCGCGAGGAUAUGAUUUAAGUAACAUGAGGAUCACCCAUGUUUUUCCGUUGUUAUGUUCAGAAGGCGCGUGAU | – | 44.2 | 84.3 | – |
| CUCUCUCAUCGAGGAUAUCGAACUUCCACCCUUCGAGAAGGCGACAUGAGGAUCACCCAUGUAAGGAGGACACUCACUCACACA | – | 22.6 | 20.9 | – |
| CUCUUACAUGAGGAUCACCCAUGUGUUGUCGUGGGAGGAUAUCCUGGUUCGGUGGCGUUGGGAGAAGGCCUAUGUC | 242 | – | – | 722 |
| CUCUUGUUAGGAUAUCAAACUGGCGGCGGAGCCGGCAGUAGUGAGAAGGGACAUGAGGAUCACCCAUGUAAGAA | – | 81.9 | 155 | – |

| Sequence | apparent Kd [1] [nM] | apparent Kd [2] [nM] | apparent Kd [3] [nM] | apparent Kd [4] [nM] |
| --- | --- | --- | --- | --- |
| CUGAGUAGUCAGGAUAUGCUGUACAAAAGUACAGCAGAAGGGAUUACAUGAGGAUCACCCAUGUUGUCUUCAUG | – | 160 | 316 | – |
| CUGAUGUCAGGAUAUCGGUGGCUCACUUGUGUGUGCCAGACCGAGAAGGGACAUGAGGAUCACCCAUGUCUUUA | – | 20.2 | 46.2 | – |
| CUGAUGUUAGGAUAUCAGGCGCCCGCCACUGGCAAGGCGCAUGAGAAGGGACAUGAGGAUCACCCAUGUAGUAA | – | 26.3 | 55.7 | – |
| CUGCCUUAUGUAGGAUAUGCAUAGCGUUGCUAUGCAGAAGGACAUGAGGAUCACCCAUGUAUGUAAUCAAUACAUAUCUGGCAG | – | 19.8 | 122 | – |
| CUGCGGGCCAUAGGAUAUGCGCAGAAUUAGCAAGCAGAAGGGUGGAUCGUACAAUAAUAACUACAUGAGGAUCACCCAUGUGCU | 56.1 | – | – | 235 |
| CUGCUCCGUGUAGGAUAUGCAUACUCCCAUUAUGCAGAAGGACAUGAGGAUCACCCAUGUAUGUUAUUAUCACGUGUUGCGUAC | – | 25.7 | 92.2 | – |
| CUGCUGGAGCUUCGCUUUGGUCGUACAUGAGGAUCACCCAUGUAGGAUAUGGUAAAAUUCGCCUGCUAGAAGGAUAGAGUGGUC | – | 67.2 | 139 | – |
| CUGGGAUAGUGGGAUAGGGUUGCCAGAAGGGUCUACAUGAGGAUCACCCAUGUGGGUCCGAGUGGACAGGAUAUGGCGUCCGUA | – | 12.6 | 45.3 | – |
| CUGGUGUGAGGAUAUCAGGACACGUAAGCGGGCGUGUCAAAUGAGAAGGCACAUGAGGAUCACCCAUGUGGGAC | – | 34 | 214 | – |
| CUGGUUGUCGAGGAUAUGUCCCGGCUCGCAGUCGCAGAAGGCGACACAUGAGGAUCACCCAUGUCGGUUCGCGU | – | 13.8 | 13.3 | – |
| CUGGUUGUCGUAGGAUAUGUAGGAUAUUCCUACAUGAGGAUCACCCAUGUUCGCAUGGAAGAAGGACAGAAGGACGAUGACCAU | 9.16 | – | – | 1020 |
| CUGUGAUGGAUCCAGAAUUACAACAUGAGGAUCACCCAUGUGCAGGAUAUCGGGUUGAUAGGCGCCGAGAAGGGUAUAAUCACG | – | 110 | 105 | – |
| CUGUUAUAGGUCCAUUUUUUCAACAUGAGGAUCACCCAUGUGCAGGAUAUCGUGUUAAUUUUCAUCGAGAAGGGCAUAGUCACG | – | 30.1 | 63.8 | – |
| CUGUUCCGUGUAGGAUAUGCAUAUUCCCAUUAUGCAGAAGGACAUGAGGAUCACCCAUGUAUGUUAUUAUCAUGUGUUACAUGC | – | 44.4 | 453 | – |
| CUGUUGGGCUCAGGAUAUCGGGUUUAACAUGAGGAUCACCCAUGUCGUCUGCGAAAGCAGAAUCACGAGAAGGGAGACCAGCGA | 7.53 | – | – | 13.3 |
| CUUAGACAUGAGGAUCACCCAUGUCAGGAUAUCGUCUACCUGUGGAAACACAGGUAGACGAGAAGGGAUGUGUU | – | 51.6 | 41.4 | – |
| CUUAGUAUCUAGGAUAUCUAGUACAUAGUAUCUAGAGAAGGAGAUACAUGAGGAUCACCCAUGUUCUGUGUUCU | – | 23.9 | 68.7 | – |
| CUUAUGUGAGGAUAUCAGUAGUAAAAAAAUAAAAUUACUACUGAGAAGGCACAUGAGGAUCACCCAUGUGUCUC | – | 20.4 | 22.2 | – |
| CUUAUGUGAGGAUAUGGUGUUGAUCACAGGAAAAAGAUUCUCCAGAAGGCACAUGAGGAUCACCCAUGUAGUGA | – | 145 | 90 | – |

| Sequence | apparent Kd [1] [nM] | apparent Kd [2] [nM] | apparent Kd [3] [nM] | apparent Kd [4] [nM] |
| --- | --- | --- | --- | --- |
| CUUAUGUGAGGAUAUGGUGUUGGCCACAGGGAAAAGGUCCUCCAGAAGGCACAUGAGGAUCACCCAUGUAGUGA | – | 165 | 56.3 | – |
| CUUAUGUGAGGAUAUGGUGUUGGUCACAGGAAAAAGAUUCUCCAGAAGGCACAUGAGGAUCACCCAUGUAGUGA | – | 89.4 | 71.2 | – |
| CUUCGACAUGAGGAUCACCCAUGUCAGGAUAUUGUGUAUCGGGUUUUUUACGGAUAGGCAAGAAGGGAUGUGUG | – | 35.6 | 34.2 | – |
| CUUCGGGCAGGAUAUGCUGUUUGUGACAUGAGGAUCACCCAUGUGAUGCAGUUUGGGUGUGCAGAAGGGCCUGAGU | – | 54.6 | 67.2 | – |
| CUUGGCUAGGAGAAGGGCUAGAGUGUGAUAUAUUUGCCCGCGAGCACAUGAGGAUCACCCAUGUAGCAGGAUAUCCAAGCCGGU | – | 7.4 | 17.4 | – |
| CUUUAAGUCGAGAAGGACAUGAGGAUCACCCAUGUAGGAUAUCGAUUAGCUUGCAUCCCGAGCCGCAUCGGUGUGACUGGUGGG | 7.83 | – | – | 36.5 |
| CUUUAGUCAGGAUAUACAUGAGGAUCACCCAUGUAAAAUUUUAAUUUAAUUUUAAGGUGUAGAAGGGACCACCC | – | 33.4 | 29.3 | – |
| CUUUGAUGAGGAUAUCGAGGUUAGUACAUGAGGAUCACCCAUGUUAUCCAGGUGUCGGAUCGAGAAGGUAUUGGAC | – | – | 17.5 | – |
| CUUUUGGGAGGAUAUUAGUAGUAAAUAAAUAAAAUUACUACUGAGAAGGCACAUGAGGAUCACCCAUGUUCCUC | – | 17.9 | 26.1 | – |
| CUUUUGUGAGGAUAUCAGGUGUGCUAGCGUACUGGUACAUCUGAGAAGGCACAUGAGGAUCACCCAUGUUCCUC | – | 42.2 | 238 | – |
| CUUUUGUGAGGAUAUCAGUAGUAAAAAAAUAAUAUUACUACUGAGAAGGCACAUGAGGAUCACCCAUGUUCCUC | – | 36 | 276 | – |
| CUUUUGUGAGGAUAUCAGUAGUAAAAUAAUAAAUAUACUACUGAGAAGGCACAUGAGGAUCACCCAUGUUCCUC | – | 37.8 | 233 | – |
| CUUUUGUGAGGAUAUCAGUAGUAAAUAAAUAAAAUUAAUACUGAGAAGGCACAUGAGGAUCACCCAUGUUCCUC | – | 33.1 | 162 | – |
| CUUUUGUGAGGAUAUCAGUAGUAAAUAAAUAAAUUUACUACUGAGAAGGCACAUGAGGAUCACCCAUGUUCCUC | – | 39.1 | 292 | – |
| CUUUUGUGAGGAUAUCAGUAGUAAUAAAAUAAAAUAACUACUGAGAAGGCACAUGAGGAUCACCCAUGUUCCUC | – | 32 | 145 | – |
| CUUUUGUGAGGAUAUCAGUAGUAAUACAAUAGUAUUACUGCUGAGAAGGCACAUGAGGAUCACCCAUGUUCCUC | – | 59.9 | 284 | – |
| CUUUUGUGAGGAUAUCAGUAGUAUAAAAUAAAAUAUACUACUGAGAAGGCACAUGAGGAUCACCCAUGUUCCUC | – | 38.3 | 263 | – |
| CUUUUGUGAGGAUAUUAGUAGUAAACGAACAAAAUUAUUACUGAGAAGGCACAUGAGGAUCACCCAUGUUCCUC | – | 46 | 575 | – |
| CUUUUGUGAGGAUAUUAGUAGUAAAUAAAUAAAUUUACUACUGAGAAGGCACAUGAGGAUCACCCAUGUUCCUC | – | 36.7 | 328 | – |
